MsrA inhibitor = inhibits bovine methionine sulfoxide reductase A; inhibition, % at 15.5 µM; 0.75% of 360,000 active; purified bovine MsrA, absorbance read-out; AID 651718; in the data active means inhibition above about 4.5%
MsrA act = bovine methionine sulfoxide reductase A activation | purified bovine MsrA, absorbance read-out | 0.3% of 360,000 active | activation, % at 10.6 µM; in the data active means activation above about 7.5%
MT1-MMP act inh = inhibitors of human MT1-MMP activation. P50281. HT1080 RFP-PRO-GFP cells, GFP/RFP ratio fluorescence, overnight; percent of plate control window, DMSO zero. GFP/RFP ratio change, % at 20 µM. 0.061% of 360,000 active. AID 651647;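 active means GFP/RFP ratio change of at least 30% with cell ATP level not reduced by more than half and red fluorescence within 50% of control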
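Test system: HT1080 cells expressing an RFP-PRO-GFP fluorescent reporter construct / Compound dosing: single-point 20 µM compound, 1% DMSO / Schedule: cells overnight before dosing, compound overnight, 37 °C, 5% CO2 / Evaluation: GFP/RFP fluorescence ratio / Control set: DMSO and RFP-L50D-GFP cell wells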
p-CIP stab down = p/CIP protein destabilization; 0.01% of 290,000 active; AID 1984; F442A p/CIP-EGFP cells, EGFP fluorescence, 16 h; decrease of EGFP signal, % at 10 µM;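 active means EGFP signal decrease of at least 30% at 10 µM or well 3 SD below plate mean, unless failing retest; inactive means the rest, including hits failing retest or dose response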
SKN-1 block = blocks SKN-1 activity in C. elegans. C. elegans VP596 Pgst-4::GFP/RFP ratio, acrylamide-induced, 24 h. inhibition, % at 21.8 µM. 0.49% of 360,000 active;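 active means interference check ratio from 0.5 to 1.5 plus GFP to RFP signal ratio inhibition reaching or exceeding a fixed threshold, cut at about 30% in these data, passing the limit was not always enough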
A number is an active result; i = inactive; nt = no result given. Shown are actives, neighbours in structure and some others; about 1.6% of the full set was active somewhere.

SMILES	MsrA inhibitor	MsrA act	MT1-MMP act inh	p-CIP stab down	SKN-1 block
Cn1cccc1/C=C(/C#N)c1ccc(F)cc1	5.6	i	i	i	i
COc1ccc(NC(=O)/C(C#N)=C\c2ccc(Br)o2)cc1	i	i	i	i	i
O=C(/C=C/c1cccs1)NC(=S)NNC(=O)c1ccccc1O	6.9	i	i	i	i
O=C(C(=O)N1CCN(C(=O)c2ccccc2C(F)(F)F)CC1)c1cccc(C(F)(F)F)c1	i	nt	nt	nt	nt
CC/C(=N\Nc1ccc([N+](=O)[O-])cc1)c1ccccc1	nt	i	i	i	35
CC1CC2(CCCC2)Nc2ccc(F)cc21 (stereo not drawn)	i	i	i	i	i
COc1ccc(-c2cc(-c3ccc(C)cc3)n[nH]2)c(O)c1	i	i	i	i	39
CC(=O)Nc1ccc(C(=O)OCC(=O)NC(=O)NC(C)(C)C)cc1	i	i	i	i	44.9
COc1cc(/C=C(\C#N)C(=O)c2ccc(O)c(O)c2)cc(I)c1O	4.6	i	i	nt	i
COc1ccc(N=Cc2ccccc2O)cc1	i	i	i	nt	i
COc1ccc(N2C(=O)c3n[nH]c(C)c3C2c2ccccc2)cc1 (stereo not drawn)	i	nt	nt	nt	nt
C[C@H]1CN([C@@H](C)CO)C(=O)CCCn2cc(nn2)CO[C@@H]1CN(C)C(=O)c1ccccc1	i	nt	nt	nt	nt
COC(=O)C1=C(C)N(C)C(=NCc2cc(OC)c(OC)c(OC)c2)NC1c1cccc(C(F)(F)F)c1 (stereo not drawn)	i	nt	nt	nt	nt
COc1ccccc1NC(=O)COC(=O)c1cc(C)nc2ccccc12	i	i	i	nt	i
N#C/C(=C\C=C\c1ccccc1)c1nc(-c2ccc3c(c2)OCO3)cs1	i	i	i	i	47.1
O=C(NCc1ccc(F)c(F)c1)c1ccc(-c2ccc(F)c(F)c2)c2ccoc12	i	i	i	nt	80
N#C/C(=C\c1ccc([N+](=O)[O-])o1)C(=O)Nc1ccc(F)cc1	i	i	i	i	35.4
FC(F)Oc1ccc(C2N=C(c3ccccc3)NO2)cc1 (stereo not drawn)	i	i	i	i	34
CNc1nc2ccccc2n1/N=C/c1cccc(OC)c1OC	i	i	i	i	i
COc1cc(/C=N/NC(=O)c2nc(C)cc(C)n2)ccc1O	i	i	i	i	i
COC(=O)C1=C(C)N(Cc2ccccc2C(F)(F)F)C(=NCc2ccccc2C(F)(F)F)NC1c1ccc(C(F)(F)F)cc1 (stereo not drawn)	i	nt	nt	nt	nt
COC(=O)c1cc2c(c3c4cc(F)ccc4n(S(=O)(=O)c4ccc(OC)cc4)c13)C(=O)N(Cc1ccccc1OC)C2	i	nt	nt	nt	nt
c1ccc(N=Nc2ccc(C3=NCCO3)cc2)cc1	i	i	i	nt	53
Cc1cccc(C)c1NC(=O)c1nc(S(=O)(=O)Cc2ccccc2)ncc1Cl	i	i	i	i	i
Nc1cc(=O)[nH]c(SCC(=O)Nc2ccc(S(=O)(=O)N3CCCCC3)cc2)n1	i	i	i	i	i
SMILES	MsrA inhibitor	MsrA act	MT1-MMP act inh	p-CIP stab down	SKN-1 block
O=S1(=O)CC(c2ccccc2)=NN=C(c2ccccc2)C1	i	i	i	nt	36
CC1CCN(S(=O)(=O)c2ccc3c(c2)C(=NO)c2cc(S(=O)(=O)N4CCC(C)CC4)ccc2-3)CC1	i	i	i	nt	i
O=C(NCCc1ccccn1)c1ccc(S(=O)(=O)N2CCCCCC2)cc1	i	i	i	i	39.4
OC(c1ccccc1)(c1ccccc1)C1CCN(CCCOc2cccc(C(F)(F)F)c2)CC1	i	nt	nt	nt	nt
COc1ccc(N=Nc2cc(C)c(O)c(CN3CCCCC3)c2)cc1	i	i	i	i	50
COc1ccc(C2C(C(C)=O)=C(C)N=c3s/c(=C\c4cc(C)n(C)c4C)c(=O)n32)c(OC)c1 (stereo not drawn)	i	i	i	i	39.4
Cn1cnc([N+](=O)[O-])c1S(=O)(=O)c1cccc(Cl)c1	i	i	i	i	i
CCN(CC)c1ccc(C2N(C(=O)N3CCOCC3)CCN2S(=O)(=O)c2ccc(C)cc2)cc1 (stereo not drawn)	4.6	i	i	i	i
CC(C)(C)S(=O)(=O)N1C[C@@H]2CC(=O)C(CCO)=C2[C@H]1CCO	i	nt	nt	nt	nt
CN1/C(=C\C(=O)c2cccnc2)C(C)(C)c2ccccc21	i	i	i	i	i
Cc1cc(O)c(C(C)C)cc1N=Cc1ccc([N+](=O)[O-])cc1	i	i	i	nt	i
COc1ccc(S(=O)(=O)NCc2ccc(C(=O)N3CCN(Cc4ccccc4)CC3)cc2)cc1	i	i	i	i	i
COC(=O)CN1C(=S)N(c2ccc(OC)cc2)C(=O)/C1=C/c1ccc(N2CCOCC2)cc1	i	i	i	i	37
Cc1ccc(N2C(=O)CC(N3CCN(c4ccc(F)cc4)CC3)C2=O)c(C)c1 (stereo not drawn)	i	i	i	i	i
Cc1nc2ccccc2c(=O)n1/N=C/c1ccccc1Cl	i	i	i	i	37.9
COc1ccc2c3c(cccc13)N(C)N=C2C	i	i	i	i	40.9
N#Cc1cc(-c2ccccc2)oc1NC(=O)c1ccco1	4.6	i	i	i	i
CCCC(=O)N(CCN1CCOCC1)c1nc2c(OCC)cccc2s1	nt	i	i	i	40
CCN1C(=O)/C(=C/C=C2/SCCN2C)SC1=S	i	i	i	i	27
N#C/C(=C\c1ccc(-c2ccccc2)o1)C(=O)Nn1cnnc1	i	i	i	i	51
C#CCNC(=O)C1=C[C@@H](c2cn(C(C)=O)c3ccccc23)C[C@@H](OCCCCO)O1	i	i	i	i	45
COC(=O)C1=C(C)N(Cc2ccc(Br)cc2)C(=S)NC1c1cccc(OC)c1 (stereo not drawn)	i	nt	nt	nt	nt
CC(=O)N=C1SC2CS(=O)(=O)CC2N1c1cccc(Cl)c1Cl (stereo not drawn)	i	i	i	i	40
O=C(NCC1CCCO1)C(=O)N/N=C/c1cc(Cl)ccc1O (stereo not drawn)	i	i	i	i	i
O=NC1=C(c2c(O)[nH]c3ccccc23)CCCC1	i	i	i	i	i
SMILES	MsrA inhibitor	MsrA act	MT1-MMP act inh	p-CIP stab down	SKN-1 block
Cc1ccc(O)c(C(=O)C=Cc2ccccc2)c1	i	i	i	nt	i
CCOc1ccccc1C(=O)Nc1ccc(-n2nncc2C(C)(C)C)cc1	i	i	i	i	35.1
CCc1nc(NC(=O)c2sc(C)nc2C)sc1C(=O)OC	4.6	i	i	i	i
COc1ccccc1N1CCN(C(=O)/C=C/c2c(Cl)nc3ccccn23)CC1	4.6	i	i	i	i
Cc1cccc(N=C2NC(=O)/C(=C/c3cccn3C)S2)c1C	i	i	i	i	41
CCCOc1ccc(N2C(=O)CC(N(CCc3ccccc3)C(=O)c3ccccc3)C2=O)cc1 (stereo not drawn)	i	i	i	i	i
CCCc1cc(-c2nc(-c3ccc(Cl)cc3)cs2)ccn1	i	i	i	i	55.5
CC1(C)Cc2c(c(=S)nc(-c3ccccc3)n2CCN2CCOCC2)CO1	4.6	i	i	i	i
CN(/N=C/c1ccc2c(c1)OCO2)c1nc(N2CCOCC2)nc(N2CCOCC2)n1	i	i	i	i	i
COc1ccc(C(=O)NCC2CCN(C(=O)C(=O)c3cc4ccccc4o3)CC2)cc1	i	nt	nt	nt	nt
CC(=O)O[C@H]1C=C[C@@H](NC(=O)OC(C)(C)C)C1	i	nt	nt	nt	nt
Cc1[nH]c2ccccc2c1C(=O)c1c(N)[nH]c(C(=O)c2ccc(Br)cc2)c1-c1ccc(Br)cc1	i	nt	nt	nt	nt
CC1Cc2nc(SCC(N)=O)n(C)c(=O)c2S1 (stereo not drawn)	i	i	i	i	i
